According to ChEMBL document CHEMBL1138764, “Resistance-modifying agents. 11.(1) Pyrimido[5,4-d]pyrimidine modulators of antitumor drug activity. Synthesis and structure-activity relationships for nucleoside transport inhibition and binding to alpha1-acid glycoprotein” (J Med Chem, 2004):
Several values for one entry are separate records, joined by “and”; a condition that tells them apart may be missing. Identical values can stand only once. Activity calls are given as the source filed them. The calls are words filed in the database; no cut-off is given here.

Key:
L1210 [1] = assay: Inhibition of [3H]thymidine uptake in L1210 cells; assay type: functional, cell-based; details: Mus musculus
Method in brief: (§1)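 ³H-thymidine uptake into L1210 leukaemia cells measured by a modified rapid-mixing technique with inhibitor-stop. Values are mean ± SD of three or more separate determinations. IC50 is interpolated from concentration–inhibition curves.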

L1210 [2] = assay: Inhibition of [3H]thymidine uptake in L1210 cells at 1 uM; assay type: functional; details: Mus musculus; method in brief: as §1
L1210 [3] = assay: Tested for the reduction in inhibition of [3H]thymidine uptake in L1210 cells in the presence of 5 mg/mL human AGP; assay type: functional, Mus musculus
Method in brief: (§2)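 Rapid-mixing, inhibitor-stop ³H-thymidine uptake into L1210 leukaemia cells run with 5 mg/mL human AGP present. Values are mean ± SD of three or more separate determinations. Significance of the difference from inhibition without AGP is taken at p ≤ 0.05.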

L1210 [4] = assay: Inhibition of [3H]thymidine uptake in L1210 cells at 10 uM; assay type: functional; details: Mus musculus; method in brief: as §1
L1210 [5] = assay: Inhibition of [3H]thymidine uptake in L1210 cells in the presence of 5 mg/mL human AGP at 1 uM; assay type: functional, Mus musculus; method in brief: as §2
L1210 [6] = assay: Compound was tested for the inhibition of [3H]thymidine uptake in L1210 cells at 0.1 uM; assay type: functional; details: Mus musculus; method in brief: as §1
L1210 [7] = assay: Compound was tested for the inhibition of [3H]thymidine uptake in L1210 cells at 100 uM; assay type: functional; details: Mus musculus; method in brief: as §1

In the case of COc1ccc(CN(C)c2nc(OCCCO)nc3c(N(C)Cc4ccc(OC)c(OC)c4)nc(OCCCO)nc23)cc1OC, the IC50 (L1210 [1]) is reported as 750 nM and the inhibition at 1 µM (L1210 [2]) is reported as 54%.

In the case of C[C@H](O)COc1nc(N2CCCCC2)c2nc(OC[C@@H](C)O)nc(N3CCCCC3)c2n1, the Reduction (L1210 [3]) is reported as 55%, the IC50 (L1210 [1]) is reported as 900 nM and the inhibition at 1 µM (L1210 [2]) is reported as 47%. For the same compound, the inhibition at 10 µM (L1210 [4]) was 92% and the Inhibition (L1210 [5]) was 20%.

COc1ccc(CNc2nc(OCCCO)nc3c(NCc4ccc(OC)c(OC)c4)nc(OCCCO)nc23)cc1OC gave a Reduction (L1210 [3]) of 34%, an inhibition at 1 µM (L1210 [2]) of 71% and an Inhibition (L1210 [5]) of 47%.

For COc1ccc(CNc2nc(NCC(C)O)nc3c(NCc4ccc(OC)c(OC)c4)nc(NCC(C)O)nc23)cc1OC (centres undefined), the Reduction (L1210 [3]) was 12%, the IC50 (L1210 [1]) was 400 nM and the inhibition at 1 µM (L1210 [2]) was 83%. It also gave an inhibition at 0.1 µM (L1210 [6]) of 38% and an Inhibition (L1210 [5]) of 73%.

With CCN(CC)c1nc(N2CCCCC2)c2nc(N(CC)CC)nc(N3CCCCC3)c2n1 the inhibition (L1210 [4]) was “inactive”.

Compound COCCOc1nc(N(Cc2ccccc2)Cc2ccccc2)c2nc(OCCOC)nc(N(Cc3ccccc3)Cc3ccccc3)c2n1 has an inhibition at 1 µM (L1210 [2]) of 9% and an inhibition at 10 µM (L1210 [4]) of 15%.

In the case of OCCN(CCO)c1nc(NCc2ccc3c(c2)OCO3)c2nc(N(CCO)CCO)nc(NCc3ccc4c(c3)OCO4)c2n1, the Reduction (L1210 [3]) is reported as 36%, the inhibition at 1 µM (L1210 [2]) is reported as 73% and the Inhibition (L1210 [5]) is reported as 47%.

Work on COc1ccc(CNc2nc(OCCO)nc3c(NCc4ccc(OC)c(OC)c4)nc(OCCO)nc23)cc1OC yielded a Reduction (L1210 [3]) of 46%, an inhibition at 1 µM (L1210 [2]) of 56% and an Inhibition (L1210 [5]) of 30%.

OCCN(CCO)c1nc(NCc2ccc(C(F)(F)F)cc2)c2nc(N(CCO)CCO)nc(NCc3ccc(C(F)(F)F)cc3)c2n1 showed an inhibition at 1 µM (L1210 [2]) of 32% and an inhibition at 10 µM (L1210 [4]) of 60%.

Work on OCCN(CCO)c1nc(N2CCCCC2)nc2c(N(CCO)CCO)nc(N3CCCCC3)nc12 yielded an inhibition at 1 µM (L1210 [2]) of 34% and an inhibition at 10 µM (L1210 [4]) of 74%.

For c1ccc(CNc2ncnc3c(NCc4ccccc4)ncnc23)cc1, the inhibition at 10 µM (L1210 [4]) was 40%.

In the case of OCCN(CCO)c1nc(N2CCCCC2)c2nc(N(CCO)CCO)nc(N3CCCCC3)c2n1 [DIPYRIDAMOLE], the Reduction (L1210 [3]) is reported as 87% and 96% and the IC50 (L1210 [1]) is reported as 340 nM.

CN(Cc1ccccc1)c1nc(OCCCO)nc2c(N(C)Cc3ccccc3)nc(OCCCO)nc12 showed an IC50 (L1210 [1]) of 1400 nM, an inhibition at 1 µM (L1210 [2]) of 52% and an inhibition at 10 µM (L1210 [4]) of 77%.

For CC(O)CNc1nc(NCc2ccccc2)c2nc(NCC(C)O)nc(NCc3ccccc3)c2n1 (centres undefined), the IC50 (L1210 [1]) was 3000 nM, the inhibition at 1 µM (L1210 [2]) was 33% and the inhibition at 10 µM (L1210 [4]) was 84%.

Compound CCCOc1nc(N2CCCCC2)c2nc(OCCC)nc(N3CCCCC3)c2n1 has an IC50 (L1210 [1]) of 52000 nM, an inhibition at 10 µM (L1210 [4]) of 37% and an inhibition at 100 µM (L1210 [7]) of 60%.

With CCC(C)COc1nc(N2CCCCC2)c2nc(OCC(C)CC)nc(N3CCCCC3)c2n1 (centres undefined) the inhibition (L1210 [4]) was “inactive”.

Compound OCCNc1nc(NCc2ccccc2)c2nc(NCCO)nc(NCc3ccccc3)c2n1 has an IC50 (L1210 [1]) of 750 nM and an inhibition at 1 µM (L1210 [2]) of 46%.

With OCCOc1nc(N2CCCCC2)c2nc(OCCO)nc(N3CCCCC3)c2n1 the IC50 (L1210 [1]) was 6300 nM and the inhibition at 1 µM (L1210 [2]) was 13%.

c1nc(N2CCCCC2)c2ncnc(N3CCCCC3)c2n1 was tested, and the inhibition (L1210 [7]) was “inactive”.

In the case of OCCN(CCO)c1nc(N2CCCC(O)C2)c2nc(N(CCO)CCO)nc(N3CCCC(O)C3)c2n1 (centres undefined), the IC50 (L1210 [1]) is reported as 2600 nM, the inhibition at 1 µM (L1210 [2]) is reported as 28% and the inhibition at 10 µM (L1210 [4]) is reported as 50%.

In the case of COc1ccc(CN(C)c2nc(NCC(C)O)nc3c(N(C)Cc4ccc(OC)c(OC)c4)nc(NCC(C)O)nc23)cc1OC (centres undefined), the Reduction (L1210 [3]) is reported as 22%, the inhibition at 1 µM (L1210 [2]) is reported as 73% and the Inhibition (L1210 [5]) is reported as 57%.

OCCCOc1nc(N2CCCCC2)c2nc(OCCCO)nc(N3CCCCC3)c2n1 showed an inhibition at 1 µM (L1210 [2]) of 35% and an inhibition at 10 µM (L1210 [4]) of 76%.

For CCCOc1nc(N(C)Cc2ccccc2)c2nc(OCCC)nc(N(C)Cc3ccccc3)c2n1, the inhibition at 10 µM (L1210 [4]) was 8%.

Compound COc1ccc(CN(C)c2nc(N(CCO)CCO)nc3c(N(C)Cc4ccc(OC)cc4)nc(N(CCO)CCO)nc23)cc1 has a Reduction (L1210 [3]) of 46%, an IC50 (L1210 [1]) of 840 nM and an inhibition at 1 µM (L1210 [2]) of 71%. It also gave an inhibition at 0.1 µM (L1210 [6]) of 27% and an Inhibition (L1210 [5]) of 40%.

Work on COC[C@H](COc1nc(N2CCCCC2)c2nc(OC[C@H](COC)OC)nc(N3CCCCC3)c2n1)OC yielded an inhibition at 10 µM (L1210 [4]) of 100%.

Work on C[C@H](O)COc1nc(N(C)Cc2ccccc2)c2nc(OC[C@@H](C)O)nc(N(C)Cc3ccccc3)c2n1 yielded a Reduction (L1210 [3]) of 84%, an inhibition at 1 µM (L1210 [2]) of 55% and an Inhibition (L1210 [5]) of 9%.

For COc1ccc(CNc2nc(N(CCO)CCO)nc3c(NCc4ccc(OC)c(OC)c4)nc(N(CCO)CCO)nc23)cc1OC, the Reduction (L1210 [3]) was 25%, the IC50 (L1210 [1]) was 270 nM and the inhibition at 1 µM (L1210 [2]) was 73%. It also gave an inhibition at 10 µM (L1210 [4]) of 98% and an Inhibition (L1210 [5]) of 53%.

COCCOc1nc(NCc2ccccc2)c2nc(OCCOC)nc(NCc3ccccc3)c2n1 gave an IC50 (L1210 [1]) of 2400 nM, an inhibition at 1 µM (L1210 [2]) of 31% and an inhibition at 10 µM (L1210 [4]) of 78%.

COCCOc1nc(N2CCCCC2)c2nc(OCCOC)nc(N3CCCCC3)c2n1 showed an IC50 (L1210 [1]) of 4600 nM, an inhibition at 1 µM (L1210 [2]) of 20% and an inhibition at 10 µM (L1210 [4]) of 63%.

COc1ccc(CN(C)c2nc(NCC(C)O)nc3c(N(C)Cc4ccc(OC)cc4)nc(NCC(C)O)nc23)cc1 (centres undefined) showed a Reduction (L1210 [3]) of 86%, an inhibition at 1 µM (L1210 [2]) of 39% and an Inhibition (L1210 [5]) of 5%.

COc1ccc(CNc2nc(OC[C@@H](C)O)nc3c(NCc4ccc(OC)cc4)nc(OC[C@H](C)O)nc23)cc1 was tested, and the inhibition at 1 µM (L1210 [2]) was 68%.

In the case of OCC(O)COc1nc(N2CCCCC2)c2nc(OC[C@H](O)CO)nc(N3CCCCC3)c2n1 (some centres undefined), the inhibition at 10 µM (L1210 [4]) is reported as 32% and the inhibition at 100 µM (L1210 [7]) is reported as 87%.

Compound COCC(C)Oc1nc(N2CCCCC2)c2nc(OC(C)COC)nc(N3CCCCC3)c2n1 (centres undefined) has an inhibition at 10 µM (L1210 [4]) of 62% and an inhibition at 100 µM (L1210 [7]) of 96%.

In the case of Clc1nc(NCc2ccccc2)c2nc(Cl)nc(NCc3ccccc3)c2n1, the inhibition (L1210 [7]) is reported as “inactive”.

In the case of COc1ccc(CN(C)c2nc(NCCO)nc3c(N(C)Cc4ccc(OC)c(OC)c4)nc(NCCO)nc23)cc1OC, the inhibition at 1 µM (L1210 [2]) is reported as 57% and the inhibition at 10 µM (L1210 [4]) is reported as 84%.

CN(Cc1ccccc1)c1nc(OCCO)nc2c(N(C)Cc3ccccc3)nc(OCCO)nc12 showed a Reduction (L1210 [3]) of 55%, an IC50 (L1210 [1]) of 800 nM and an inhibition at 1 µM (L1210 [2]) of 49%. It also gave an inhibition at 10 µM (L1210 [4]) of 87% and an Inhibition (L1210 [5]) of 22%.

Compound COCCN(CCOC)c1nc(N2CCCCC2)c2nc(N(CCOC)CCOC)nc(N3CCCCC3)c2n1 has a Reduction (L1210 [3]) of 50%, an IC50 (L1210 [1]) of 2070 nM and an inhibition at 1 µM (L1210 [2]) of 29%. For the same compound, the inhibition at 10 µM (L1210 [4]) was 86%.

In the case of COc1ccc(CNc2nc(OCCCO)nc3c(NCc4ccc(OC)cc4)nc(OCCCO)nc23)cc1, the Reduction (L1210 [3]) is reported as 21%, the IC50 (L1210 [1]) is reported as 460 nM and the inhibition at 1 µM (L1210 [2]) is reported as 63%.

For Clc1nc(Cl)c2nc(Cl)nc(Cl)c2n1, the inhibition (L1210 [7]) was “inactive”.

In the case of CC(C)Oc1nc(N2CCCCC2)c2nc(OC(C)C)nc(N3CCCCC3)c2n1, the inhibition at 10 µM (L1210 [4]) is reported as 23%.

OCCN(CCO)c1nc(N2CCc3ccccc3C2)c2nc(N(CCO)CCO)nc(N3CCc4ccccc4C3)c2n1 showed a Reduction (L1210 [3]) of 31%, an IC50 (L1210 [1]) of 720 nM and an inhibition at 1 µM (L1210 [2]) of 72%. It also gave an inhibition at 10 µM (L1210 [4]) of 100%.

Work on COCCOc1nc(N(C)Cc2ccccc2)c2nc(OCCOC)nc(N(C)Cc3ccccc3)c2n1 yielded an IC50 (L1210 [1]) of 3800 nM, an inhibition at 1 µM (L1210 [2]) of 17% and an inhibition at 10 µM (L1210 [4]) of 68%.

For OCCN(CCO)c1nc(NCc2ccc(Cl)cc2)c2nc(N(CCO)CCO)nc(NCc3ccc(Cl)cc3)c2n1, the IC50 (L1210 [1]) was 1100 nM, the inhibition at 1 µM (L1210 [2]) was 53% and the inhibition at 10 µM (L1210 [4]) was 92%.

In the case of COc1ccc(CNc2nc(N(CCO)CCO)nc3c(NCc4ccc(OC)cc4)nc(N(CCO)CCO)nc23)cc1, the Reduction (L1210 [3]) is reported as 29%, the IC50 (L1210 [1]) is reported as 250 nM and the inhibition at 1 µM (L1210 [2]) is reported as 65%. The inhibition at 10 µM (L1210 [4]) was 96%.
